In ChEMBL document CHEMBL2040843, “Synthesis and in vitro stability of nucleoside 5'-phosphonate derivatives” (Eur J Med Chem, 2012):
Activity calls are given as the source filed them. The calls are words filed in the database; no cut-off is given here.

Columns and labels:
[1] = test system: Platelet; assay: Induction of platelets aggregation in human platelet rich plasma at 10^-4 M after 3 mins by light transmission aggregometry analysis; format: functional, cell-free
How it was run: (§1)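 PRP from citrated whole blood (9:1) of healthy volunteers taken 2 h after an acetylsalicylic acid tablet; centrifuged 150g, 21 °C, 10 min. Pre-warmed PRP at 37 °C with test agent (10^-4 M) or vehicle; aggregation triggered with 10^-6 M ADP; shape change and aggregation followed 3 min by light transmission aggregometry.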

[2] = Half life in Wistar rat liver homogenates at 50 uM by HPLC analysis; format: ADME, tissue-based
How it was run: (§2)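 Male Wistar rat liver washed in ice-cold saline, homogenized in 50 mM Tris-HCl pH 7.4 (4 mL/g); 2000 × g, 10 min, 4 °C supernatant stored −80 °C. Compound from 10^-2 M DMSO stock incubated at 50 μM final, 37 °C, up to 360 min; HPLC with external-standard peak areas. First-order kinetics from semilogarithmic plots; mean ± SD of three independent experiments.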

[3] = test system: Liver; assay: Metabolic stability in Wistar rat liver homogenates assessed as increase in guanine formation by HPLC analysis; format: ADME, tissue-based; conditions: tissue homogenate
How it was run: (§3)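 Supernatant of male Wistar rat liver homogenate (Tris-HCl 50 mM, pH 7.4; 2000 × g) incubated at 37 °C with 50 μM compound up to 360 min. Guanine measured by RP18 HPLC, water/acetonitrile 99:1 with 0.01 M H3PO4, 0.8 mL/min, external-standard peak areas.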

[4] = Antiplatelet activity against human platelets assessed as inhibition of ADP-induced platelet aggregation at 10^-4 M after 3 mins by light transmission aggregometry analysis; format: functional; conditions: 0.05 h; how it was run: as §1
[5] = test system: Blood; assay: (§4) Metabolic stability in human whole blood assessed as compound degradation after 6 hrs by HPLC analysis; format: ADME, tissue-based; conditions: blood, 6 h
How it was run: (§5)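 Compound from 10^-2 M DMSO stock incubated at 50 μM final in whole blood from healthy subjects (3 mL) at 37 °C for intervals up to 360 min. Remaining parent quantified by reversed-phase HPLC, peak areas against external standards; semilogarithmic regression for first-order kinetics; mean ± SD of three independent experiments.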

[6] = test system: Liver; assay: (§6) Metabolic stability in Wistar rat liver homogenates assessed as compound degradation at 50 uM after 6 hrs by HPLC analysis; format: ADME, tissue-based; conditions: tissue homogenate, 6 h, 50 µM; how it was run: as §2
[7] = as §4; format: ADME, tissue-based; conditions: whole blood, read-out: Drug degradation; how it was run: as §5
[8] = as §6; format: ADME, tissue-based; conditions: Wistar, liver homogenates, read-out: Drug degradation; how it was run: as §2
[9] = test system: Liver; assay: Drug degradation in Wistar rat liver homogenates assessed as increase in guanine formation by HPLC analysis; format: ADME, tissue-based; conditions: tissue homogenate; how it was run: as §3

| SMILES | Activity [1] | further results |
| --- | --- | --- |
| CCOP(=O)(CC(=O)NC[C@H]1O[C@@H](n2cnc3c(N)ncnc32)[C@H](O)[C@@H]1O)OCC | inactive | – |
| CCOP(=O)(CC(=O)OC[C@H]1O[C@@H](n2cnc3c(=O)[nH]c(NC(=O)C(C)C)nc32)[C@H](O)[C@@H]1O)OCC | inactive | – |
| Nc1ncnc2c1ncn2[C@@H]1O[C@H](CNC(=O)CP(=O)(O)O)[C@@H](O)[C@H]1O | inactive | – |
| CCOP(=O)(CC(=O)OCCOCn1cnc2c(N)ncnc21)OCC | inactive | – |
| O=C(CP(=O)(O)O)NC[C@H]1O[C@@H](n2cnc3c(=O)[nH]cnc32)[C@H](O)[C@@H]1O | inactive | – |
| Nc1nc2c(ncn2[C@@H]2O[C@H](CO)[C@@H](O)[C@H]2O)c(=O)[nH]1 [GUANOSINE] | – | half-life at 50 µM [2]: 0.00403 h; Stability [3]: Unstable |
| CCOP(=O)(O)CC(=O)OCCOCn1cnc2c(N)ncnc21 | inactive | inhibition at 100 µM [4]: ≤ 70%; Stability [5]: Stable; Stability [6]: Stable |
| CCOP(=O)(CC(=O)NC[C@H](CO)O[C@H](CO)n1cnc2c(N)ncnc21)OCC | inactive | – |
| CCOP(=O)(CC(=O)OC[C@H]1O[C@@H](n2cnc3c(N)ncnc32)[C@H](O)[C@@H]1O)OCC | inactive | – |
| CCOP(=O)(CC(=O)OC[C@H]1O[C@@H](n2cnc3c(=O)[nH]c(N)nc32)[C@H](O)[C@@H]1O)OCC | inactive | half-life at 50 µM [2]: 2.33 h; inhibition at 100 µM [4]: ≤ 70%; metabolised at 6 h [7]: 20%; metabolised at 6 h, 50 µM [8]: 80%; Drug degradation [9]: Active |
| CCOP(=O)(CC(=O)OC[C@H]1O[C@@H](n2cnc3c(=O)[nH]cnc32)[C@H](O)[C@@H]1O)OCC | inactive | – |
| CCOP(=O)(CC(=O)OC[C@H](CO)O[C@H](CO)n1cnc2c(N)ncnc21)OCC | inactive | – |
| CC(C)C(=O)Nc1nc2c(ncn2[C@@H]2O[C@H](COC(=O)CP(=O)(O)O)[C@@H](O)[C@H]2O)c(=O)[nH]1 | inactive | – |
| Nc1ncnc2c1ncn2[C@@H]1O[C@H](COC(=O)CP(=O)(O)O)[C@@H](O)[C@H]1O [ADENOSINE PHOSPHONOACETIC ACID] | inactive | inhibition at 100 µM [4]: ≤ 70%; Stability [5]: Stable; Stability [6]: Stable |
| CCOP(=O)(CC(=O)NC[C@H]1O[C@@H](n2cnc3c(=O)[nH]cnc32)[C@H](O)[C@@H]1O)OCC | inactive | – |
| CCOP(=O)(CC(=O)OC[C@H]1O[C@@H](n2c(SC)nc3c(N)ncnc32)[C@H](O)[C@@H]1O)OCC | inactive | – |
| Nc1nc2c(ncn2[C@@H]2O[C@H](COC(=O)CP(=O)(O)O)[C@@H](O)[C@H]2O)c(=O)[nH]1 | inactive | – |
